In ChEMBL document CHEMBL1949523, “Synthesis and evaluation of aza-peptidyl inhibitors of the lysosomal asparaginyl endopeptidase, legumain” (Bioorg Med Chem Lett, 2012):
Calls of active or inactive are those of the source. The calls are words filed in the database; no cut-off is given here.

How the values were obtained:
Legumain = molecular target: T1, Legumain (Mus musculus, UniProt O89017); assay: Inhibition of mouse recombinant legumain using Cbz-Ala-Ala-Asn-AMC as substrate measured every 30 secs for 2.5 hrs by fluorimetry
T1 sequence (O89017 whole entry): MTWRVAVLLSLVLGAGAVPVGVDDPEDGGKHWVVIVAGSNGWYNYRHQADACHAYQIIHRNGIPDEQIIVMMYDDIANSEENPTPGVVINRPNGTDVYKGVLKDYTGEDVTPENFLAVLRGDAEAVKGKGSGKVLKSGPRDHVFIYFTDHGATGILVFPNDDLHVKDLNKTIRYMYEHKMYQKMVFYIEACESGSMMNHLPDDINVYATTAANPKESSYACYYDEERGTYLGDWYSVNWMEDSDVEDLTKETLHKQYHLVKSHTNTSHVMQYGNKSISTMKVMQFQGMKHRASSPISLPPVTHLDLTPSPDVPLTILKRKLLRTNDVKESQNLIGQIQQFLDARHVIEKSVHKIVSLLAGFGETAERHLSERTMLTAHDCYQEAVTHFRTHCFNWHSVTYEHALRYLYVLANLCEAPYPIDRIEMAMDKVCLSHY

[1] = Inhibition of cathepsin L using Cbz-Phe-Arg-AMC as substrate measured every 30 secs for 2.5 hrs by fluorimetry
Legumain (Mus musculus) = molecular target: T2, Legumain (Mus musculus) (UniProt O89017); assay: Binding affinity to legumain in mouse RAW264.7 cells at 0.1 to 10 uM after 60 mins by SDS-PAGE analysis; type: cell-based
T2 sequence (whole entry): T1 sequence (O89017 whole entry)
How it was run: (§1)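 RAW 264.7 macrophages incubated with Cy5-labeled probes for 60 min across a concentration range. Cells lysed hypotonically, labeled proteins resolved on 12.5% SDS-PAGE, detected by in-gel fluorescence scanning.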

[2] = molecular target: T3, Pro-cathepsin H (Mus musculus) (UniProt P49935); assay: Binding affinity to cathepsin H in mouse RAW264.7 cells at 10 uM after 60 mins by SDS-PAGE analysis; type: cell-based; how it was run: as §1
T3 sequence (whole entry): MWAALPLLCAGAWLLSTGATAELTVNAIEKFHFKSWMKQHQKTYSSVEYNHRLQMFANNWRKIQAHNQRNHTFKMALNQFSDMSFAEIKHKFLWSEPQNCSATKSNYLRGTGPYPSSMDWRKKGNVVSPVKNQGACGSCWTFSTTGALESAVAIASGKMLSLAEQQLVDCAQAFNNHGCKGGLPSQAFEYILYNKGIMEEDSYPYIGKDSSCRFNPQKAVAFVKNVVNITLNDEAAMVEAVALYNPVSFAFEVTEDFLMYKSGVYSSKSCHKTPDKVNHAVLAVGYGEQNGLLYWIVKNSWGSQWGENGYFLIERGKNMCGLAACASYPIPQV

[3] = molecular target: Cathepsin B (Mus musculus) (UniProt P10605); assay: Binding affinity to cathepsin B in mouse RAW264.7 cells at 10 uM after 60 mins by SDS-PAGE analysis; type: cell-based; how it was run: as §1
Cathepsin B (Mus musculus), sequence (P10605 80-333 limits assumed): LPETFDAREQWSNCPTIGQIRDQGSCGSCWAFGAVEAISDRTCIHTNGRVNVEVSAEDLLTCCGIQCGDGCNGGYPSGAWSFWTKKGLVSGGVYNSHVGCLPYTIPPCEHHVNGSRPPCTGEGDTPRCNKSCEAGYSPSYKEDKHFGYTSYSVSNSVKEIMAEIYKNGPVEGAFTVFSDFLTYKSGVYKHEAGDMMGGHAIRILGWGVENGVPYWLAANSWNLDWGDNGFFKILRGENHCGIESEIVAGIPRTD

| Structure (SMILES) | IC50 (Legumain) | IC50 [1] | also measured |
| --- | --- | --- | --- |
| CCOC(=O)/C=C/C(=O)N(CC(N)=O)NC(=O)[C@@H]1CCCN1C(=O)[C@H](CC)NC(=O)CCCCCNC(=O)CCCCCN1/C(=C/C=C/C=C/C2=[N+](CC)c3ccc(S(=O)(=O)O)cc3C2(C)C)C(C)(C)c2cc(S(=O)(=O)[O-])ccc21 | – | – | Activity (Legumain (Mus musculus)): Active |
| C#CC[C@H](NC(C)=O)C(=O)N1CCC[C@H]1C(=O)NN(CC(N)=O)C(=O)/C=C/C(=O)OCC | 0.017 µM | 855 µM | – |
| CCOC(=O)/C=C/C(=O)N(CC(N)=O)NC(=O)[C@@H]1CCCN1C(=O)[C@H](CC)NC(C)=O | 0.0065 µM | 964 µM | – |
| CCOC(=O)/C=C/C(=O)N(CC(N)=O)NC(=O)[C@@H]1CCCN1C(=O)C(C)(C)NC(C)=O | 0.198 µM | – | – |
| CCOC(=O)/C=C/C(=O)N(CC(N)=O)NC(=O)[C@@H]1CCCN1C(=O)C(NC(C)=O)=C(C)C | 0.148 µM | – | – |
| CCOC(=O)/C=C/C(=O)N(CC(N)=O)NC(=O)[C@@H]1CCCN1C(=O)CCCCCNC(=O)CCCCCN1/C(=C/C=C/C=C/CC2=[N+](CC)c3ccc(S(=O)(=O)O)cc3C2(C)C)C(C)(C)c2cc(S(=O)(=O)[O-])ccc21 | – | – | Activity (Legumain (Mus musculus)): Active |
| CCOC(=O)[C@@H]1O[C@H]1C(=O)N(CC(N)=O)NC(=O)[C@@H]1CCCN1C(=O)C1(NC(=O)CCCCCNC(=O)CCCCCN2/C(=C/C=C/C=C/C3=[N+](CC)c4ccc(S(=O)(=O)O)cc4C3(C)C)C(C)(C)c3cc(S(=O)(=O)[O-])ccc32)CC1 | – | – | Activity [2]: Active; Activity [3]: Active; Activity (Legumain (Mus musculus)): Active |
| CCOC(=O)/C=C/C(=O)N(CC(N)=O)NC(=O)[C@@H]1CCCN1C(=O)[C@H]1CSCN1C(C)=O | 0.167 µM | – | – |
| CCOC(=O)/C=C/C(=O)N(CC(N)=O)NC(=O)[C@@H]1CCCN1C(C)=O | 0.0083 µM | > 1000 µM | – |
| C/C=C(\NC(C)=O)C(=O)N1CCC[C@H]1C(=O)NN(CC(N)=O)C(=O)/C=C/C(=O)OCC | 0.141 µM | – | – |
| CCOC(=O)/C=C/C(=O)N(CC(N)=O)NC(=O)[C@@H]1CCCN1C(=O)C1(NC(C)=O)CC1 | 0.0093 µM | > 1000 µM | – |
| CCOC(=O)C1OC1C(=O)N(CC(N)=O)NC(=O)[C@@H]1CCCN1C(=O)CCCCCNC(=O)CCCCCN1/C(=C/C=C/C=C/C2=[N+](CC)c3ccc(S(=O)(=O)O)cc3C2(C)C)C(C)(C)c2cc(S(=O)(=O)[O-])ccc21 (some centres not stated) | – | – | Activity [2]: Active; Activity [3]: Active; Activity (Legumain (Mus musculus)): Active |

Second part, led by results:

| IC50 (Legumain) | IC50 [1] | Structure (SMILES) | also measured |
| --- | --- | --- | --- |
| 0.0044 µM | 106 µM | CCOC(=O)C1OC1C(=O)N(CC(N)=O)NC(=O)[C@@H]1CCCN1C(=O)C1(NC(C)=O)CC1 (some centres not stated) | – |
| > 1 µM | – | CCOC(=O)/C=C/C(=O)N(CC(N)=O)NC(=O)[C@@H]1CCCN1C(=O)c1cccc(NC(C)=O)c1 | – |
| > 1 µM | – | CCOC(=O)/C=C/C(=O)N(CC(N)=O)NC(=O)[C@@H]1CCCN1C(=O)[C@@H]1Cc2ccccc2CN1C(C)=O | – |
| 0.0081 µM | 890 µM | CCOC(=O)C1OC1C(=O)N(CC(N)=O)NC(=O)[C@@H]1CCCN1C(=O)[C@H](CC)NC(C)=O (some centres not stated) | – |
| 0.267 µM | – | CCOC(=O)/C=C/C(=O)N(CC(N)=O)NC(=O)[C@@H]1CCCN1C(=O)c1ccc(CNC(C)=O)cc1 | – |
| 0.0093 µM | 370 µM | CCOC(=O)C1OC1C(=O)N(CC(N)=O)NC(=O)[C@@H]1CCCN1C(C)=O (some centres not stated) | – |
| > 1 µM | – | CCOC(=O)/C=C/C(=O)N(CC(N)=O)NC(=O)[C@@H]1CCCN1C(=O)[C@H](Cc1ccc(O)c([N+](=O)[O-])c1)NC(C)=O | – |
| 0.0086 µM | 358 µM | C#CC[C@H](NC(C)=O)C(=O)N1CCC[C@H]1C(=O)NN(CC(N)=O)C(=O)C1OC1C(=O)OCC (some centres not stated) | – |
